Apaf1 activ = human Apaf-1 activation; O14727; hit rate 0.31% among 330,000; activity change, negative = activation, % at 20 µM; Apaf-1 apoptosome caspase-3 activation, DEVD-Rh110 fluorescence; stronger effect = lower value; AID 489031;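 active = activity change at or below -40% at 20 µM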
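system = biochemical Apaf-1 apoptosome reconstitution | buffer or medium = 20 mM HEPES pH 7.5 with CHAPS, BSA | also added = dATP and cytochrome c as apoptosome triggers, (Z-DEVD)2-Rh110 substrate | incubation = 30 min compound preincubation and 50 min reaction, both room temperature | measured by = fluorescence, 540 nm emission, 480 nm excitation | read-out basis = Caspase-3 cleavage activity downstream of Apaf-1 activation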
Rh110 act interf = Rh110 signal interference in Apaf-1 activator counter-screen; 980 tested, under 10 active; fluorescence interference (activity change), % at 20 µM, hits read low; AID 504616; shares compounds with Apaf1 activ; Rh110 fluorescence interference, quenched caspase reaction, Ex480/Em540;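 active = mean activity change at or below -40% when tested at 20 µM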
Apaf-1 act conf = Apaf-1 (human) activation, single-dose confirmed; shares compounds with Apaf1 activ; reconstituted apoptosome caspase-3 activity, DEVD-Rh110 fluorescence; stronger effect = lower value; activity change, negative = activation, % at 20 µM; hit rate 5% among 980; AID 504617;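 active = mean activity change at or below -40%, meaning activation of 40% or more, at 20 µM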
Fluor interf act = shows fluorescence interference in the Apaf-1 activator assay format; shares compounds with Apaf1 activ; fluorescence interference counterscreen; EC50, µM; 55 tested, under 10 active; call rule not given here
* marks the source's active call; other numbers are inactive results; / = not tested or not shown; + = active, no number. A selection follows.

SMILES	Apaf1 activ	Rh110 act interf	Apaf-1 act conf	others
CCOc1ccc(C(=O)C(C)=O)c(OCC)c1	-44*	1	10
CN1C[C@H](C(=O)N[C@]2(C)O[C@@]3(O)[C@@H]4CCCN4C(=O)[C@H](Cc4ccccc4)N3C2=O)CC2c3cccc4[nH]cc(c34)C[C@H]21 (some centres undefined)	10	/	/
O=C(/C=C/c1ccc(O)cc1)c1ccc(NC2=C(N3CCCCC3)C(=O)c3ccccc3C2=O)cc1	76	/	/
CCOC(=O)C1(Cc2ccccc2C)CCCN(C(=O)c2ccc3nccnc3c2)C1 (centres undefined)	-330*	12	14
C=C(C)C(=O)Nc1cccc(C2=NOC3(C2)C[C@@H](C(N)=O)N(C(=O)c2cc([N+](=O)[O-])cc([N+](=O)[O-])c2C)C3)c1 (some centres undefined)	-107*	-3	-128*	Fluor interf act=>100
O=S(=O)(/N=C/N1CCOCC1)c1ccc(Cl)cc1	43	/	/
CCCCCCSc1ccc(-c2nc3cnccn3c2NCCCC)cc1	56	/	/
Oc1ccc(Cl)cc1CNc1cccc2cccnc12	91	/	/
Cc1cccc(NC(=S)NCc2ccc3c(c2)cc(C)n3C)c1C	66	/	/
CN(C)Cc1cc(O)c(CN(C)C)cc1O	65	/	/
COc1ccc(C(=O)c2nccc3cc(OC)c(OC)cc23)cc1OC	84	/	/
COCCN1C=C2C(=O)C(C)(OC(=O)CCC(=O)OC)C(=O)C=C2C=C1C1CC1 (centres undefined)	43	/	/
COc1cccc(Cn2cnc3c(NS(=O)(=O)c4ccc(Cl)cc4Cl)c(C)c(C)cc32)c1	-66*	10	25
CN(C)CCNC(=O)c1ccc(COc2ccc(Cl)cc2Cl)cc1	46	/	/
Cn1c2c(c(=O)n(C)c1=O)CN(CCCN1CCOCC1)CN2	-59*	7	2
N#Cc1c(N(CCO)CCO)nc(N)c2c(N)nc3c(c12)CC(=O)N3CC1CCCO1 (centres undefined)	98	/	/
Cc1cnc(NC(=O)C2=C(O)c3ccccc3S(=O)(=O)N2C)s1	-2	/	/
O=C(Cc1cc(=O)[nH][nH]1)N/N=C/c1cccc(Cl)c1Cl	48	/	/
CCCC(CCC)C(=O)O	-6	/	/
Cc1ccc(S(=O)(=O)N(C)C)cc1NC(=O)c1ccccc1SCC(=O)N1CCCC1	41	/	/
CC[C@@H](C)[C@@H]1CN([C@@H](CN2CCC[C@H]2CN2C(N)=NC[C@H]2C(C)C)C(C)C)C(=N)N1CCCC1CCCC1	40	/	/
Cc1ccc(N(CC(N)=O)C2SC(=O)N(C)C2=O)cc1 (centres undefined)	-488*	8	12
Cc1cnc(NC(=O)CSc2ncc(-c3ccccc3)n2Cc2ccco2)s1	42	/	/
CN1CCN(CCCN2c3ccccc3Sc3ccc(Cl)cc32)CC1	54	/	/
Cc1ccc2c(c1)c1cccc3c1n2CCN3CCC(N)=O	51	/	/
SMILES	Apaf1 activ	Rh110 act interf	Apaf-1 act conf	others
CCOc1ccc(-c2nc(CSc3nnc(N)s3)cs2)cc1	-523*	5	11
CCN1CCCC1CNC(=O)C1CCN(Cc2nc(-c3cccc(Br)c3)oc2C)CC1 (centres undefined)	-90*	/	/
N#C/C(=C/c1ccc(N2CCOCC2)o1)c1ccc(Br)cc1	-109*	-2	19
O=C(O)c1cc(O)c2c(c1)[C@@H]([C@H]1c3cc(C(=O)O)cc(O)c3C(=O)c3c(O[C@@H]4O[C@H](CO)[C@@H](O)[C@H](O)[C@H]4O)cccc31)c1cccc(O[C@@H]3O[C@H](CO)[C@@H](O)[C@H](O)[C@H]3O)c1C2=O	99	/	/
CC(C)n1cnc2c(N(C)c3ccccc3)nc(N(CCN(C)C)Cc3ccccc3)nc21	44	/	/
Clc1ccc(SCCOCCN2CCOCC2)cc1	-53*	/	/
O=C(OCC(=O)N1CCCCC1)c1n[nH]c(=O)c2ccccc12	-572*	2	7
COC(=O)c1ccccc1-c1c2ccc(=N)cc-2oc2cc(N)ccc12	-332*	+	-82*
CCN1CCN(Cc2ccc(NC(=O)c3ccc(C)c(NC(=O)c4cc(-c5ccc(Br)cc5)n[nH]4)c3)cc2C(F)(F)F)CC1	45	/	/
CCOC(=O)c1ccc(Nc2nc(N)c3cc(OC)c(OC)cc3n2)cc1	54	/	/
Cc1cccc(N2CCN(C(=O)c3cc4cc(F)ccc4[nH]3)CC2)c1C	42	/	/
CCCN(CC(=O)Nc1ccccc1OC)C(=O)c1cc(S(=O)(=O)NCc2ccccc2)ccc1C	62	/	/
C#CC(CC)(CC)NC(=O)/C=C/C(=O)O	-566*	7	11
CCN(CC)CCN(C(=O)c1ccc2c(c1)CCCC2)c1nc2cc(OC)c(OC)cc2s1	48	/	/
CC(OC(=O)c1ccc(-n2cnnn2)cc1)C(=O)Nc1ccccc1F (centres undefined)	-229*	11	13
Cc1ccc(CNC(=O)CN(C)S(=O)(=O)c2cnc[nH]2)cc1	-237*	1	10
Cc1ccccc1NC(=O)C1CC(Cl)=CCC1C(=O)O (centres undefined)	-111*	2	11
CSc1nncc(/C(C)=N\Nc2ccccc2)n1	70	/	/
Cc1ccc(CN2C(=O)CCC2C(=O)NCC2CCCO2)cc1 (centres undefined)	-88*	4	3
COC(=O)/C(=C/Nc1ccc(O)cc1)[N+](=O)[O-]	91	/	/
COc1ccccc1N1CCN(C(=O)C(C)CS(=O)(=O)c2ccc3c(c2)NC(=O)CS3)CC1 (centres undefined)	-428*	/	/
Cc1c(C(=O)Nc2ccc(S(=O)(=O)N(C)C3CCN(C)CC3)cc2)oc2ccccc12	53	/	/
CCC(CO)Oc1cc(NCc2cccc(C)c2)c2ncn(C(C)C)c2c1 (centres undefined)	54	/	/
COc1ccc(C2=NO[C@@H]3[C@@H]4C[C@@H]([C@H]5C(=O)N(C)C(=O)[C@@H]45)[C@H]23)c(OC)c1	-63*	8	14
CCO/C=C1/C(=O)N(C)C(=O)c2cc(OC)ccc21	47	/	/
SMILES	Apaf1 activ	Rh110 act interf	Apaf-1 act conf	others
C#CCOCCOCCOCCNc1nc(N2CCN(C(=O)CCCCCCCCCCNC(=O)Cn3cc(CCCCCN)nn3)CC2)nc(N2CCN(C(=O)CCCCCCCCCCNC(=O)Cn3cc(C[C@@H](C)O)nn3)CC2)n1	71	/	/
CCOc1cc(/C=C2\C(=O)N(c3ccc(C(N)=O)cc3)N=C2C)ccc1OC(=O)c1cccs1	93	/	/
CC(C)n1cnc2c(NCc3ccccc3)cc(N[C@H](C)CO)cc21	97	/	/
COc1ccc(C[C@H]2CN3C(=NC[C@@H]3C(C)C)N2CCNC(=O)c2ccc(C)c(Br)c2)cc1	47	/	/
N#Cc1sc2nc(-c3ccccc3)cc(-c3ccco3)c2c1N	90	/	/
COc1ccc(C(C[N+](=O)[O-])c2c(C)[nH]n(-c3ccccc3)c2=O)cc1 (centres undefined)	96	/	/
Cc1ccc(NC(=O)CN(C)C(=O)c2ccc3[nH]c4c(c3c2)CC(C)CC4)cc1 (centres undefined)	59	/	/
Cc1ccc(C2(c3noc(CN(C)CC4CCCCO4)n3)CCCC2)cc1 (centres undefined)	-413*	19	18
